The nature of data set [1]: folding enthalpy; higher = less favourable; fluorescence melt of hairpins on a sequencing array, two-state fit. The note with it: sodium 0.088 M. In a few lines: (§1)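 Folding enthalpy and melting temperature were estimated with bootstrapped two-state fits and combined across four replicates by inverse-variance weighting, with fitted temperatures raised by 9.35 °C to match UV melts. The data were Cy3 fluorescence of library hairpins, with annealed Cy3 and quencher oligos, on a sequenced MiSeq flow cell in 50 mM Na-HEPES pH 8.0, 25 mM NaCl, imaged in 2.5 °C steps up to 60 °C and normalised to pre-quench Cy3 and control constructs.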

Data set [2] can be described thus: melting temperature; fluorescence melt of hairpins on a sequencing array, two-state fit, raised by 9.35 °C to match UV melts. The note with it: sodium 0.088 M. In a few lines:
as §1

For the sequence GTAAGCGGAAACACTTAC (((((.(....).))))), the folding enthalpy in data set [1] is -29.8 kcal/mol. Also, in data set [2], the Tm stood at 35.6 °C.
The corresponding values for GTAAGCGGAAACGTTTGC (.((.((....)).)).) are -14.9 kcal/mol and 31.9 °C.
Take GTAAGGCCGAAAGGCTAC (((..(((....)))))): the folding enthalpy in data set [1] was -9.55 kcal/mol. For the same sequence, the Tm in data set [2] was 33.8 °C.
The corresponding values for GTAAGGCGAAAGCCGTAC (((.(((....))).))) are -14.2 kcal/mol and 53 °C.
For GTAAGGGAAACCTTAC ((((((....)))))), the folding enthalpy in data set [1] is -26.2 kcal/mol. In data set [2], the Tm was 48 °C.
As for GTAAGGGGAAACCCCTAC (((.(((....))).))), the folding enthalpy in data set [1] is -16.9 kcal/mol. For the same sequence, the Tm in data set [2] amounted to 39 °C.
Take GTAAGGGGAAACCCTTGC (.(((((....))))).): the folding enthalpy in data set [1] is -23.3 kcal/mol. Moreover, in data set [2], the Tm came out at 46.2 °C.
The corresponding values for GTAAGTCCGAAAGGATAC (((..(((....)))))) are -10.1 kcal/mol and 25.9 °C.
In the case of GTAAGTCGAAAGACCTAC (((.(((....))).))), the folding enthalpy in data set [1] is -17 kcal/mol. For the same sequence, the Tm in data set [2] came to 35.7 °C.
With GTAAGTGGAAACACTTAC (((((((....))))))), the folding enthalpy in data set [1] is -45.2 kcal/mol. The Tm in data set [2] was 55.4 °C.
In the same order, the values of GTAATAACGAAAGTTTAC (((..(((....)))))) are -10.5 kcal/mol and 26.8 °C.
The corresponding values for GTAATACCGAAAGGTTAC (((..(((....)))))) are -14.6 kcal/mol and 31.5 °C.
For the sequence GTAATCCGAAAGGAATAC (((.(((....))).))), in data set [1], the folding enthalpy was -26.2 kcal/mol. For the same sequence, in data set [2], the Tm stood at 40.6 °C.
The corresponding values for GTAATCGAAAGATTATAC ((((((....)))..))) are -15.6 kcal/mol and 33.4 °C.
The corresponding values for GTAATCGGAAACGACTAC (((.(((....))).))) are -19.5 kcal/mol and 34.3 °C.
Regarding GTAATGCGAAAGCAATAC (((.(((....))).))), in data set [1], the folding enthalpy was -20 kcal/mol. For the same sequence, the Tm in data set [2] was found to be 44.6 °C.
In the case of GTAATGCGAAAGCACTAC (((.(((....))).))), the folding enthalpy in data set [1] was -19.9 kcal/mol. Also, in data set [2], the Tm was 39.4 °C.
Consider GTAATGGGAAACCATTGC (.(((((....))))).), for which the folding enthalpy in data set [1] was -26.4 kcal/mol. Moreover, in data set [2], the Tm is 43.3 °C.
Regarding GTAATGGGAAACCGTTAC ((((.((....)).)))), the folding enthalpy in data set [1] was -34.3 kcal/mol. The Tm in data set [2] is 44.1 °C.
As for GTAATGTCGAAAGACTAC (((..(((....)))))), the folding enthalpy in data set [1] is -11.7 kcal/mol. Also, in data set [2], the Tm amounted to 28.8 °C.
The corresponding values for GTAATTGGAAACAATTAC (((((((....))))))) are -45.9 kcal/mol and 50.4 °C.
Turning to GTAATTGGAAACGATTAC (((((.(....).))))), the folding enthalpy in data set [1] is -32.4 kcal/mol. Moreover, the Tm in data set [2] was 38.1 °C.
In the case of GTACAACGAAAGTTTAC (((.(((....)))))), the folding enthalpy in data set [1] is -11.5 kcal/mol. In addition, the Tm in data set [2] amounted to 27.8 °C.
The corresponding values for GTACAAGCGAAAGCTTAC (((..(((....)))))) are -11.2 kcal/mol and 28.4 °C.
In the same order, the values of GTACAAGGAAACTCGTAC ((((.((....)).)))) are -22 kcal/mol and 29.1 °C.
For GTACACGAAAGTGATTAC ((((((....)))..))), in data set [1], the folding enthalpy is -14.6 kcal/mol. Moreover, in data set [2], the Tm was 27.4 °C.
In the same order, the values of GTACACGAAAGTGCTAC ((((((....))).))) are -15.9 kcal/mol and 39.9 °C.
Turning to GTACACGAAAGTGGATAC ((((((....)))..))), the folding enthalpy in data set [1] was -11.8 kcal/mol. Moreover, the Tm in data set [2] turned out to be 34.5 °C.
The corresponding values for GTACACGAAAGTGTCTAC ((((((....)))..))) are -10.6 kcal/mol and 35.8 °C.
In the case of GTACACGAAAGTGTTAC ((((((....))).))), the folding enthalpy in data set [1] was -12.9 kcal/mol. Also, the Tm in data set [2] worked out at 42.5 °C.
In the same order, the values of GTACACGAAAGTGTTTAC ((((((....)))..))) are -9.29 kcal/mol and 29 °C.
GTACATGAAAATGTAC ((((((....)))))): the folding enthalpy in data set [1] is -33.9 kcal/mol. For the same sequence, in data set [2], the Tm came out at 51.2 °C.
The corresponding values for GTACCACGAAAGTGTTAC (((.(((....))).))) are -24.1 kcal/mol and 39.2 °C.
Turning to GTACCAGGAAACCAGTAC ((((..(....)..)))), the folding enthalpy in data set [1] is -11.4 kcal/mol. Moreover, in data set [2], the Tm came out at 24.9 °C.
Take GTACCCGAAAGGGATTAC ((((((....)))..))): the folding enthalpy in data set [1] is -9.27 kcal/mol. In addition, the Tm in data set [2] worked out at 25.7 °C.
In the same order, the values of GTACCCGAAAGGGGCTAC ((((((....)))..))) are -14.3 kcal/mol and 41.4 °C.
The corresponding values for GTACCCGAAAGGGGGTAC ((((((....)))..))) are -18.1 kcal/mol and 49.6 °C.
In the case of GTACCCGAAAGGGTATAC ((((((....)))..))), the folding enthalpy in data set [1] was -10.4 kcal/mol. In addition, in data set [2], the Tm was found to be 49.4 °C.
In the same order, the values of GTACCCGCGAAAGCGTAC (((..(((....)))))) are -8.05 kcal/mol and 25.7 °C.
In the same order, the values of GTACCGGAAACGGTAC ((((((....)))))) are -36.6 kcal/mol and 64.7 °C.
In the same order, the values of GTACCGGGAAACCGACAC ((..(((....)))..)) are -8.42 kcal/mol and 22.9 °C.
In the case of GTACCGGGAAACCGGTAC (((((((....))))))), the folding enthalpy in data set [1] was -29.2 kcal/mol. Besides, the Tm in data set [2] came out at 68.3 °C.
In the case of GTACCTGGAAACAGGTAC (((((((....))))))), in data set [1], the folding enthalpy was -41.8 kcal/mol. In data set [2], the Tm was determined as 61.9 °C.
As to GTACCTGGAAACGGGTAC (((((.(....).))))), the folding enthalpy in data set [1] is -41.8 kcal/mol. Further, the Tm in data set [2] amounted to 50.4 °C.
Take GTACGACGAAAGTCATAC (((.(((....))).))): in data set [1], the folding enthalpy is -19 kcal/mol. Moreover, the Tm in data set [2] worked out at 39.4 °C.
As to GTACGAGAAATCGTAC ((((((....)))))), the folding enthalpy in data set [1] is -38.2 kcal/mol. In addition, in data set [2], the Tm stood at 54.3 °C.
The corresponding values for GTACGAGGAAACCCGTAC (((((.(....).))))) are -30.8 kcal/mol and 46.5 °C.
As for GTACGCCCGAAAGGGTAC (((..(((....)))))), in data set [1], the folding enthalpy was -11.4 kcal/mol. The Tm in data set [2] came to 33.2 °C.
In the same order, the values of GTACGCCGAAAGGCATAC (((.(((....))).))) are -16.4 kcal/mol and 44.7 °C.
In the same order, the values of GTACGCGAAAGCGCTAC ((((((....))).))) are -13.2 kcal/mol and 42.2 °C.
The corresponding values for GTACGCGAAAGCGGTTAC ((((((....)))..))) are -8.32 kcal/mol and 32.7 °C.
For GTACGGGCGAAAGCCTAC (((..(((....)))))), the folding enthalpy in data set [1] is -8.32 kcal/mol. The Tm in data set [2] turned out to be 30 °C.
In the same order, the values of GTACGTCGAAAGACTAC (((.(((....)))))) are -21.9 kcal/mol and 41 °C.
As for GTACGTGGAAACACACAC ((..(((....)))..)), in data set [1], the folding enthalpy is -10.8 kcal/mol. In data set [2], the Tm turned out to be 27.4 °C.
For the sequence GTACGTGGAAACACATAC (((.(((....))).))), in data set [1], the folding enthalpy is -22.1 kcal/mol. Besides, the Tm in data set [2] came out at 32.7 °C.
